# Assay results as given in the EternaBench riboswitch data.
# Test system: MS2 coat protein
# Experiment: apparent Kd, MS2 coat protein; higher = weaker binding; RNA-MaP array; FMN 200 µM where present
# Summary of the method: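 On Illumina sequencing-chip clusters, designs were transcribed by stalled E. coli RNA polymerase and titrated with SNAP-549-labelled MS2 coat protein (0.7 or 1.5 nM, doubling to 3 µM), without and then with constant ligand, in 100 mM Tris-HCl pH 7.5, 80 mM KCl, 4 mM MgCl2, BSA, DTT, yeast tRNA and Tween-20. Apparent Kd is the median of filtered per-cluster curve fits to green signal normalised to red-channel RNA signal and control-cluster median Fmax.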
# [1] = designed as: OFF switch for flavin mononucleotide, no ligand
# [2] = ligand present: flavin mononucleotide, designed as: OFF switch for flavin mononucleotide
# [3] = designed as: ON switch for flavin mononucleotide, no ligand
# [4] = ligand present: flavin mononucleotide, designed as: ON switch for flavin mononucleotide
Sequence,apparent Kd [1],apparent Kd [2],apparent Kd [3],apparent Kd [4]
CCAACUGGAGGAUAUGCAGCGGCGGUCUCUUGGUUUGCAUUACAUGAGGAUCACCCAUGUAGAAGGCCGGUUGU,0.117 µM,0.201 µM,–,–
CCACGACCGGAGAAGGCAGUUUGUGGGCCUGUUCCUGUCGGAUACAUGAGGAUCACCCAUGUACCUGAGGAUAUCUGGUCGUAG,0.00499 µM,0.00557 µM,–,–
CCACGUCACAUCUACAUGAGGAUCACCCAUGUCAAAAGACAUGAGGAUAUGCAUCCUAAUUGGAUGCAGAAGGCAUGGACGUGG,–,–,0.972 µM,0.0697 µM
CCACGUCACAUGAACAUGAGGAUCACCCAUGUAAAUUCUCAUGAGGAUAUGGAUCCUAAUUGGAUCCAGAAGGCAUGGACGUGG,–,–,0.842 µM,0.348 µM
CCACGUCACAUUAACAUGAGGAUCACCCAUGUCUCUUGACAUGAGGAUAUGGAUCCUAAUUGGAUCCAGAAGGCAUGGACGUGG,–,–,1.37 µM,0.0998 µM
CCACUGUCAGGAUAUCGUGCAUAAACGUUUACAUUUAUGUGCGAGAAGGGACAUGAGGAUCACCCAUGUAAACG,0.314 µM,0.515 µM,–,–
CCAGCAACAUGAGGAUCACCCAUGUAGGAUAUCGCUAUUGUAAUCAUGAAACAUGAUUACAAUAGCGAGAAGGACAUAUGCUGG,0.00631 µM,0.0101 µM,–,–
CCAGGCAGUGUGAGGAUAUGCUGGUCCUUGGAUCAGCAGAAGGCACAUGAGGAUCACCCAUGUGAAGAGCUUGG,0.0239 µM,0.115 µM,–,–
CCAUAAAAGAUCCAUUUUUACAACAUGAGGAUCACCCAUGUGCAGGAUAUCGUGAAAGUAAAAUACGAGAAGGGCAAGAACUGC,0.106 µM,0.13 µM,–,–
CCAUAGUACAAUUUAGAUCUACAUGAGGAUCACCCAUGUACUGAGGAUAUCAGCUCGAAUAGAGCUGAGAAGGCAGAAUUAAUU,–,–,0.132 µM,0.0592 µM
CCAUGCGGAUGAGGAUAUUCAUCCAUGAGGAUAGAAGAAGGCAUACAUGAGGAUCACCCAUGUAUACACAUGAGGAUCCCUUAC,0.128 µM,0.178 µM,–,–
CCAUGCGGAUGAGGAUAUUCAUUUAUGAGGAUAGAAGAAGGCAUACAUGAGGAUCACCCAUGUAUACGCAUGAGGAUCCCUUAC,0.0342 µM,0.0272 µM,–,–
CCAUGGAAUGUAGGAUAUGUCUGACAAAGUCAGACAGAAGGACAUGAGGAUCACCCAUGUAGGAAACAACCACAUAAACCAUGG,0.00683 µM,0.00708 µM,–,–
CCAUUUCAGUAAGGAUAUAUAAACAUGACGAUACAUGAGGAUCACCCAUGUGUAGAAGGUACUAAUACAUAUAAUACAAUGCUC,0.0192 µM,0.0157 µM,–,–
CCCAAACUUGGGCUUGGCGGUGCAUAGGAUAUCCUUGAACAUGAGGAUCACCCAUGUACAACUGUGGAGAAGGGUGCAGGGCCU,–,–,0.132 µM,0.0173 µM
CCCAAACUUGGGUUUGGUGGUGCAUAGGAUAUGCUUGAACAUGAGGAUCACCCAUGUACUAUUGUGCAGAAGGGUGCAUGGCAA,–,–,0.401 µM,0.0291 µM
CCCACACUUGUGAGGAUAUGGAUAGCUGCUGCUGAUUAGAAGGCACAUGAGGAUCACCCAUGUCACCCUCAUGG,0.278 µM,0.255 µM,–,–
CCCAUGUUAGGAUAUAUGGAAGGGCGGACGGGCGCCCUUAGGUAGAAGGAACAUGAGGAUCACCCAUGUAAUAA,0.171 µM,0.161 µM,–,–
CCCGACCAGAAGUCGGUACGGAGGAGAAGGCGCCUCCUGGGUCCACAUGAGGAUCACCCAUGUGGCGAGGAUAUCCUCAGUUUU,0.0137 µM,0.119 µM,–,–

Sequence,apparent Kd [1],apparent Kd [2],apparent Kd [3],apparent Kd [4]
CCCUACACCGAGAAGGGCACGUAUUGAAGAGGGUGCCAGGAACAUCACAUGAGGAUCACCCAUGUGCAGGAUAUCGGCAGGAAC,0.00941 µM,0.0199 µM,–,–
CCGACCUUGGCAGGAUAUAGACUCGAAGUUGAUCCCGCCGGUGGAGACAUGAGGAUCACCCAUGUCUAGAAGGGCCAGUCGAAA,0.0162 µM,0.0729 µM,–,–
CCGAGUGGCGUACAGGAUAUGUUGCAUGGAACAUGAGGAUCACCCAUGUAUUUGCUCCCGCAUACGCAGAAGGGUGCGUCCUGGG,–,–,0.142 µM,0.0254 µM
CCGAUAAUGUAGGAUAUCGUAUCGGAAACGAUACGAGAAGGACAAACAUGAGGAUCACCCAUGUUCCUUAACGG,0.0155 µM,0.0165 µM,–,–
CCGAUGUGGGUACAGGAUAUGUGGGCCUCCACAUGAGGAUCACCCAUGUCGGAGGCAAAGCGGCUACAGAAGGGUGCGAGCUCGA,–,–,0.011 µM,0.0129 µM
CCGCUCGAAGGAUAUACAAUCCUCAGACUCUUCGACCAAAGACAUGAGGAUCACCCAUGUAGAAGGUCGGCGGA,0.0133 µM,0.0259 µM,–,–
CCGGAAAUACAGGAUAUCGUAUCGGAUACGAUACGAGAAGGGUAUACAUGAGGAUCACCCAUGUGUCCUACCGG,0.0251 µM,0.032 µM,–,–
CCGGAAAUGCAGGAUAUCGUAUCGGAUACGAUACGAGAAGGGUAUACAUGAGGAUCACCCAUGUGUCCUACCGG,0.0185 µM,0.0221 µM,–,–
CCGGCCGCCGUGAGGAUAUGCCCGCGCGCCCGCGGGCAGAAGGCACAUGAGGAUCACCCAUGUCCCGCGGCACC,0.0138 µM,0.0157 µM,–,–
CCGGCUUAGUAGGAUAUCAGAGUCGAAAGACUCUGAGAAGGACUAACAUGAGGAUCACCCAUGUGUCCUACCGG,0.0159 µM,0.036 µM,–,–
CCGGUUUAGGAGGAUAUAGGAGUCGAUAGACACCUAGAAGGCCUAACAUGAGGAUCACCCAUGUGACCUACCGG,0.0511 µM,0.177 µM,–,–
CCGUAGCAAGGAUAUACAUGAGGAUCACCCAUGUGUGUCAGUGUGGGUAGACAUUAAUGUAGAAGGUGCGACUG,0.0648 µM,0.161 µM,–,–
CCGUUACAUGAGGAUCACCCAUGUGAGGAUAUCGAUGUGACUGGCAGCGUGCGGGACUCGAGAAGGCACUUGGC,0.0746 µM,0.0585 µM,–,–
CCUAAACAUGAGGAUCACCCAUGUCAGGAUAUGGACCGUCUGGUGAAAUUCAGCUGGACCAGAAGGGACGUGGA,0.0322 µM,0.0455 µM,–,–
CCUAGUUGGUAAGGAUAUCCUACACUAUUCUGACCCGUGCAAGCUACAUGAGGAUCACCCAUGUGGGAGAAGGUGCGUCAACAU,0.0101 µM,0.0102 µM,–,–
CCUAUGUGAGGAUAUAGCCACAUUACGAAUAAGUAGUGUGGCUAGAAGGUACAUGAGGAUCACCCAUGUAUGGG,0.167 µM,0.0841 µM,–,–
CCUAUGUGAGGAUAUGGUGUUGGCCACAGGGAAAAGGUCCUCCAGAAGGCACAUGAGGAUCACCCAUGUCGUGG,0.116 µM,0.127 µM,–,–
CCUCCACAGGAGGAUAUCAUCAAACUAUUGUGAUGAGAAGGCCUGACAUGAGGAUCACCCAUGUUAUCGUGAUG,0.056 µM,0.185 µM,–,–
CCUCCACAUGAGGAUCACCCAUGUCAGGAUAUCGUGUGUUUUUUUUCGGUCUUGCGUGCGAGAAGGGACGUCUU,0.0356 µM,0.0394 µM,–,–

Sequence,apparent Kd [1],apparent Kd [2],apparent Kd [3],apparent Kd [4]
CCUCGUCACAUUAACAUGAGGAUCACCCAUGUCAAAAGACAUGAGGAUAUGCAUCCUAAUUGGAUGCAGAAGGCAUGGACGAGG,–,–,0.474 µM,0.0365 µM
CCUCUACAUGAGGAUCACCCAUGUGAGGAUAUAUGCCCAUUACGCCAAGAGCGUGAUGAUAGAAGGCACAGGGU,0.022 µM,0.0727 µM,–,–
CCUCUGUCCGAGGAUAUGAGGUUAACGUGACCGUCAGAAGGCGGAACAUGAGGAUCACCCAUGUUUUGCGCAUG,0.0442 µM,0.068 µM,–,–
CCUGGCUUAGGAUAUACAGGAUCCGGGAACCCGGAAGUGAAACAUGAGGAUCACCCAUGUAGAAGGAAGAAAGC,0.0288 µM,0.0165 µM,–,–
CCUUGACAUGAGGAUCACCCAUGUGAGGAUAUGAUGCGAUCGUCGAAAGACGAUAGCAUCAGAAGGCACAUAUG,0.0234 µM,0.0957 µM,–,–
CCUUUCCGAGGAUAUACAUGAGGAUCACCCAUGUGAUCCUAAGGCUGAUCAAGCCUAUGUAGAAGGCGCAAAUC,0.133 µM,0.182 µM,–,–
CCUUUGAAGAUCCUAAAUUUCGACAUGAGGAUCACCCAUGUGCAGGAUAUCGUGCCAGUGAUGUACGAGAAGGGCAGUCUCUGC,0.049 µM,0.0535 µM,–,–
CGAAACUACGAGAAGGACAUGUGGUCCUUCAGUUACAUGAGGAUCACCCAUGUAGGAUAUCGUAGUUUCAGGAUCGUGAGAUCG,0.045 µM,0.0194 µM,–,–
CGAACCCGAGGAUAUCGUAAACCCGACAUGAGGAUCACCCAUGUCAUCCUCACGGCGCCACGAGAAGGCGGUGUUU,0.0565 µM,0.16 µM,–,–
CGAACUAAGUAGAAGGCUGUCUUAAAAUAGGACAGAGGAUAUACAUGAGGAUCACCCAUGUACUCCUUUAAUAAGUUUGAAAUA,0.00584 µM,0.00648 µM,–,–
CGAAGGGAGUCAGGAUAUGUUCCUUUCAUACGGACAGAAGGGACUCCUUACAUGAGGAUCACCCAUGUAAGGGUAGUCUUCAGG,0.0607 µM,0.0906 µM,–,–
CGAGCUGCUGUGAGGAUAUGCCUGUGGGUGCGUGGGUAGAAGGCACAUGAGGAUCACCCAUGUCCUGCAGCUCG,0.856 µM,0.412 µM,–,–
CGAUGGUAUAUAGGAUAUCAUGUGCAAACAUGAGGAUCACCCAUGUAGGAACGUCAGUUCAAUAAUGAGAAGGAUAUACCAUCG,–,–,0.0351 µM,0.0109 µM
CGAUGUUAUGUCAGGAUAUGCAUUGCGAAAGCAAUGCAGAAGGGACAUGAGGAUCACCCAUGUCCUAACCAUCG,0.0132 µM,0.0201 µM,–,–
CGAUUGUAUAGAGGAUAUGUUAUACAUGAGGAUCACCCAUGUGAGGUGGAAAUAUUUAAUUACAUACAGAAGGCUAUACAAUCG,0.231 µM,0.237 µM,–,–
CGCAACUCUUCACAUGUCAACAUGAGGAUCACCCAUGUAUUGAGAAGGAGGAAGAAGAGAGAUUCCUAGGAUAUCAGAGUUGCG,0.00675 µM,0.00608 µM,–,–
CGCACUGAUAGAGGAUAUGUUUAACAUGAGGAUCACCCAUGUGUACAAGUAUCAAUAUUUAUCAAACAGAAGGCUAUUAGUGCG,0.00484 µM,0.00388 µM,–,–
CGCAGGAUACAGAAGGAGUUAUUGAGAGGUUUACUAGGAUAUGUUCACAUGAGGAUCACCCAUGUCGUAUGGUUUUUUGUUGCG,0.0226 µM,0.0161 µM,–,–
